Measured values: ChEMBL document CHEMBL3046055, “Synthesis and herbicidal activity of novel N-(2,2,2)-trifluoroethylpyrazole derivatives” (J Agric Food Chem, 2010)

Experiments:
Echinochloa crus-galli [1] = experiment: Herbicidal activity against Echinochloa crus-galli (barnyard grass) assessed as inhibition of fresh weed plant weights at 600 g ai/ha using pre-emergence treatment protocol under greenhouse conditions relative to untreated control; type: functional
In short: (§1)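 Pre-emergence test in plastic pots kept in a greenhouse at 22-25 °C. Fresh weight of aerial plant parts was measured 20 days later, and percent inhibition calculated relative to water-sprayed controls. Metolachlor served as the positive control. Three replicates were run per concentration.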

Portulaca oleracea [2] = experiment: Herbicidal activity against Portulaca oleracea assessed as inhibition of fresh weed plant weights at 600 g ai/ha using pre-emergence treatment protocol under field trials conditions measured 30 days post soil treatment relative to untreated control; type: functional; conditions: 720 h
In short: (§2)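 Field pre-emergence trial. Treatments were applied to the soil surface within 24 h after maize planting, at 300, 400, 600 and 800 g a.i. ha^-1. Fresh weight of aerial plant parts was measured 30 days later, and percent inhibition calculated relative to the water-sprayed control.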

Echinochloa crus-galli [3] = experiment: Herbicidal activity against Echinochloa crus-galli (barnyard grass) assessed as inhibition of fresh weed plant weights at 150 g ai/ha using pre-emergence treatment protocol under greenhouse conditions relative to untreated control; type: functional; in short: as §1
Zea mays [4] = experiment: Toxicity against Zea mays var. SHEN DAN 17 (maize) assessed induction of crop injury at 400 g ai/ha using pre-emergence treatment protocol under field trials conditions measured 30 days post soil treatment; type: organism-based; conditions: in vivo, other, 720 h
In short: (§3)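 Pre-emergence application to soil surface within 24 h after maize planting, at 300, 400, 600 or 800 g a.i. ha^-1. Fresh weight of aerial plant parts measured 30 days later; percentage inhibition calculated relative to water-sprayed control.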

Convolvulus arvensis = experiment: Herbicidal activity against Convolvulus arvensis assessed as inhibition of fresh weed plant weights at 400 g ai/ha using pre-emergence treatment protocol under field trials conditions measured 30 days post soil treatment relative to untreated control; type: functional; conditions: 720 h; in short: as §2
Portulaca oleracea [5] = experiment: Herbicidal activity against Portulaca oleracea assessed as inhibition of fresh weed plant weights at 150 g ai/ha using pre-emergence treatment protocol under greenhouse conditions relative to untreated control; type: functional; in short: as §1
Eleusine indica [6] = experiment: Herbicidal activity against Eleusine indica assessed as inhibition of fresh weed plant weights at 300 g ai/ha using pre-emergence treatment protocol under field trials conditions measured 30 days post soil treatment relative to untreated control; type: functional; conditions: 720 h; in short: as §2
Echinochloa crus-galli [7] = experiment: Herbicidal activity against Echinochloa crus-galli (barnyard grass) assessed as inhibition of shoot growth at […] measured 7 days post treatment; type: functional; set-up: dose or concentration left out as unconfirmed; conditions: 168 h, read-out: GI
Eleusine indica [8] = experiment: Herbicidal activity against Eleusine indica assessed as inhibition of fresh weed plant weights at 800 g ai/ha using pre-emergence treatment protocol under field trials conditions measured 30 days post soil treatment relative to untreated control; type: functional; conditions: 720 h; in short: as §2
Portulaca oleracea [9] = experiment: Herbicidal activity against Portulaca oleracea assessed as inhibition of shoot growth at […] measured 7 days post treatment; type: functional; conditions: 168 h, read-out: GI
In short: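 Petri-dish agar assay. A 10 g/L stock of compound in acetone was mixed into molten agar; the untreated control was agar without compound. Seeds were placed on the agar surface and the cups were covered with glass lids. Incubation was 25 ± 1 °C, 50-55% RH, 12 h light/12 h dark, for 7 days. Root and shoot lengths were measured and growth inhibition calculated against the control, in three replicates.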

Echinochloa crus-galli [10] = experiment: Herbicidal activity against Echinochloa crus-galli (barnyard grass) assessed as inhibition of fresh weed plant weights at 600 g ai/ha using pre-emergence treatment protocol under field trials conditions measured 30 days post soil treatment relative to untreated control; type: functional; conditions: 720 h; in short: as §2
Zea mays [11] = experiment: Toxicity against Zea mays var. SHEN DAN 17 (maize) assessed induction of crop injury at 800 g ai/ha using pre-emergence treatment protocol under field trials conditions measured 30 days post soil treatment; type: organism-based; conditions: in vivo, other, 720 h; in short: as §3
Zea mays [12] = experiment: Toxicity against Zea mays var. SHEN DAN 17 (maize) assessed as inhibition of fresh weed plant weights at 600 g ai/ha using pre-emergence treatment protocol under greenhouse conditions relative to untreated control; type: organism-based; conditions: in vivo, other; in short: as §1
[13] = tested on: Brassica rapa subsp. oleifera; experiment: Toxicity against Brassica rapa subsp. oleifera var. JING GUAN 1 assessed as inhibition of fresh weed plant weights at 150 g ai/ha using pre-emergence treatment protocol under greenhouse conditions relative to untreated control; type: organism-based; conditions: in vivo, other; in short: as §1

Cc1nn(CC(F)(F)F)c(CS(=O)(=O)C2=NOC(C)(C)C2)c1Cl
inhibition at 600 g/ha (Echinochloa crus-galli [1]): 100% | inhibition at 600 g/ha (Portulaca oleracea [2]): 95% | inhibition at 150 g/ha (Echinochloa crus-galli [3]): 100% | Activity (Zea mays [4]): 0% | inhibition at 400 g/ha (Convolvulus arvensis): 16% | inhibition at 150 g/ha (Portulaca oleracea [5]): 70% | inhibition at 300 g/ha (Eleusine indica [6]): 97% | inhibition of growth (Echinochloa crus-galli [7]): 84% | inhibition at 800 g/ha (Eleusine indica [8]): 99% | inhibition of growth at 100000 µg/mL (Portulaca oleracea [9]): 54% | inhibition at 600 g/ha (Echinochloa crus-galli [10]): 100% | Activity (Zea mays [11]): 0% | inhibition (INH) (Zea mays [12]): 1% | inhibition (INH) [13]: 7%
